Assay outcomes (PubChem)
Rows were chosen to be rich in hits. Some 2.3% of all compounds tested hit in one or more screens of this group.
MT1-MMP act inh: inhibitors of human MT1-MMP activation | GFP/RFP ratio change, % at 20 µM | P50281 | HT1080 RFP-PRO-GFP cells, GFP/RFP ratio fluorescence, overnight; percent of plate control window, DMSO zero | hit rate 0.061% among 360,000;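 active = GFP/RFP ratio change of at least 30% with cell ATP level not reduced by more than half and red fluorescence within 50% of control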
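Assay system: RFP-PRO-GFP reporter HT1080 cells; read-out basis: GFP/RFP fluorescence ratio; benchmarks: DMSO wells and RFP-L50D-GFP cells; doses: 20 µM single dose, 1% DMSO; schedule: overnight cell settling, then overnight compound exposure, 37 °C, 5% CO2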
Rpn11 inh: inhibitors of human proteasome Rpn11; O00487; human 26S proteasome, Ub4-pepOG fluorescence polarization; 20S core pre-blocked with epoxomicin; inhibition, % at 20 µM; hit rate 0.59% among 360,000; AID 588493;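 active = inhibition at 20 µM, scaled to each plate's controls, above about 33%, limit read from the data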
Target sequence (O00487 whole entry, looked up): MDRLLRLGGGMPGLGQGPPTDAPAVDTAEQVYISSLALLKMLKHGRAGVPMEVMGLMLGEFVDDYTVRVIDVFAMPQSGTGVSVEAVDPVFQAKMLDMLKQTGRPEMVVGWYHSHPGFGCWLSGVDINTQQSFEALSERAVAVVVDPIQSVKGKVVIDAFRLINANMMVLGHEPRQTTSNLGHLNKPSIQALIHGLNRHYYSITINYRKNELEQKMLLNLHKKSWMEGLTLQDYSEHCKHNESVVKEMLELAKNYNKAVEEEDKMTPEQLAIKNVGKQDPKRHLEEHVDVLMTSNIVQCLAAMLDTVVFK
CSN deneddyl inh: inhibitors of human CSN-mediated cullin deneddylation | Q92905 | Purified CSN, SCF-Nedd8-OG deneddylation, fluorescence polarization | inhibition, % at 12.5 µM | hit rate 0.38% among 360,000 | AID 651999;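 active = pattern-corrected inhibition above about 35%, with an unprinted fluorescence ratio check between 0.5 and 1.5, limit read from the data, passing the limit was not always enough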
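test system = HEK293T-derived human Csn5 enzyme | amount = 0.24 nM Csn5 enzyme, final concentration | medium = Tris/NaCl/DTT buffer, pH 7.5 | schedule = 90 min reaction at room temperature | signal = FP | evaluation = inhibition of Csn5 cleavage, % | compound dosing = single dose of 12.5 µM compound with 0.25% DMSO | probe or stimulus = 10 nM SCFSkp2-Nedd8OG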
DNMT1 inh: blocks human DNA methyltransferase DNMT1. P26358. DNMT1 molecular beacon, Hinp1I cleavage, fluorescence. inhibition (reported as % activation of signal), % at 10 µM. hit rate 0.83% among 360,000; in the data active = inhibition above about 50%
SUMO1 PPI mod: modulators of human SUMO1-mediated protein-protein interactions | SUMO1 binding to a labelled peptide, TR-FRET, 1 h | inhibition, % at 20 µM | hit rate 0.33% among 360,000; in the data active = inhibition above about 37%
Target sequence (P63165 whole entry, looked up): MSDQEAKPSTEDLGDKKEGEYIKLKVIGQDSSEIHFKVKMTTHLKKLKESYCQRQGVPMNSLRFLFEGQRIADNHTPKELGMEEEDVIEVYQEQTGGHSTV
SKN-1 block: C. elegans SKN-1 inhibition. C. elegans VP596 Pgst-4::GFP/RFP ratio, acrylamide-induced, 24 h. inhibition, % at 21.8 µM. hit rate 0.49% among 360,000. AID 624304;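 active = interference check ratio from 0.5 to 1.5 plus GFP to RFP signal ratio inhibition reaching or exceeding a fixed threshold, cut at about 30% in these data, passing the limit was not always enough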
Of the large screens only hits and unclear results are named; the others gave an inactive call.

O=C(/C=C/c1cccs1)c1ccc(Br)cc1	SKN-1 block 37.2
Cc1ccccc1CN1C(=O)CN(S(C)(=O)=O)CC1(C)C(=O)NC(C)C (stereo unspecified)	none (no result: Rpn11 inh, DNMT1 inh)
CC(C)(C)NC(=O)c1ccc2c(c1)C1C3CCC(C3)C1C(c1ccccc1)N2 (stereo unspecified)	none
Cc1nc2ccccc2nc1OCc1cccc(Cl)c1	none
Cc1ccc(CSc2ncnc3ccccc23)cc1	none
C#CCOCCOCCOCCNc1nc(N2CCOCC2)nc(N2CCN(C(=O)[C@H](CCCCN)n3cc(CCC(=O)O)nn3)CC2)n1	none
O=C1NC[C@@H](CCCCN2CCN(Cc3ccccc3)C(=O)C2=O)N(CCC2CCCCC2)C1=O	none (no result: Rpn11 inh, DNMT1 inh)
COC(=O)c1cc(NC(=O)CC2SC(=Nc3ccccc3)N(CCc3c[nH]c4ccccc34)C2=O)cc(C(=O)OC)c1 (stereo unspecified)	SKN-1 block 35.6
CC(C)=NNc1cnnc2ccc([N+](=O)[O-])cc12	none
S=c1[nH]nc(-c2ccncc2)n1/N=C/c1cn(-c2ccccc2)nc1-c1ccccc1	none
O=c1cc(-c2ccccc2)oc2cc(O)ccc12	none
CC(C)CCNC(=O)NC(=O)COc1c(F)c(F)cc(F)c1F	SKN-1 block 59.6
CC(Sc1nc2ccc(Br)cc2[nH]1)C(=O)O (stereo unspecified)	none
O=C(c1ccc(Br)o1)N1CCC(Cc2ccccc2)CC1	CSN deneddyl inh 93.1
CCCN1C(=O)/C(=C/c2ccc(N3CCCC3)c(C)c2)NC1=S	SKN-1 block 45.9 (not shown: Rpn11 inh)
c1ccc(CSc2ncnc3ccccc23)cc1	SKN-1 block 59
CC(C)(C)c1cc(-c2csc(Nc3ccccc3)[n+]2Cc2ccc(C(=O)O)cc2)cc(C(C)(C)C)c1O	SUMO1 PPI mod 42
Cc1cc(N2CCCC2)nc(-c2ccccc2O)n1	SUMO1 PPI mod 69
Oc1ccc(N=C/C=C/c2cccc(Br)c2)cc1-c1nc2ccccc2s1	DNMT1 inh 51.8
O=c1oc2c(-c3ccc([N+](=O)[O-])cc3)cc(O)cc2s1	SUMO1 PPI mod 66.6 (not shown: Rpn11 inh)
Cn1cc(/C=N/NC(=O)c2cccc([N+](=O)[O-])c2)c2ccccc21	none
CC1CCCCN1Cc1c(O)ccc2c(=O)c(-c3nc4ccccc4s3)c(N)oc12 (stereo unspecified)	SKN-1 block 81
Brc1ccc(-c2cn3ccccc3n2)s1	SKN-1 block 83.8
CC(=O)c1ccc(NC(=O)C(C)Oc2ccc(N(C)S(=O)(=O)c3ccc(C)cc3)cc2)cc1 (stereo unspecified)	none
Cc1ccc(C(NC(=O)C2CCN(Cc3ccc(Oc4ccccc4)cc3)CC2)c2ccccn2)cc1 (stereo unspecified)	none
Cc1ccc(Cn2c(CCNc3nc(-c4ccc(C)cc4)cs3)nc3cc(C(=O)NCCCO)ccc32)cc1	SUMO1 PPI mod 51.9
Cn1cc([C@]2(O)C(=O)Nc3c(F)cccc32)c2ccccc21	none (no result: Rpn11 inh, DNMT1 inh)
Cc1ccc(-c2nnn(CC(=O)Nc3ccc(S(=O)(=O)N4CCC(C)CC4)cc3)n2)cc1	none
CNC(=O)c1ccc(-c2cc(C(F)(F)F)nn2C)s1	none
Cc1cc(C)n2c(SCc3ccc(Br)cc3)nnc2n1	none
CC1(C)OC(c2ccccc2)=C/C(=C/C=C2C(=O)c3ccccc3C2=O)O1	SKN-1 block 59.6
N#C/C(=C/C1=C(N2CCOCC2)C(=C/c2ccccc2)/CC1)C(=O)Nc1ccccc1F	CSN deneddyl inh 57.6 (not shown: Rpn11 inh)
O=C(O)c1ccccc1NS(=O)(=O)c1ccc(NN=Cc2ccccc2F)c([N+](=O)[O-])c1	none
O=C(CN1CCCN(S(=O)(=O)c2ccc(F)cc2)CC1)Nc1c(Cl)cccc1Cl	CSN deneddyl inh 109.2
CC(=O)Oc1cc2cccc(OC(C)=O)c(=O)c2c(OC(C)=O)c1OC(C)=O	DNMT1 inh 59.1
Fc1ccc(-c2nc3ccc(Cl)cn3c2Cc2ccsc2)cc1	SKN-1 block 40
Cc1ccc(N2C(=O)N(c3ccc(C)cc3)C3CS(=O)(=O)CC32)cc1 (stereo unspecified)	none
CO[C@@H]1CN(C)C(=O)c2cc(NC(=O)NC3CCCCC3)ccc2OC[C@@H](C)N(CCc2ccccc2)C[C@@H]1C	none (no result: Rpn11 inh, DNMT1 inh)
C#CCOCCOCCOCCNc1nc(N2CCN(C(=O)[C@H](CCCCN)n3cc(CN)nn3)CC2)nc(N2CCN(C(=O)[C@H](CCC(=O)O)n3cc([C@@H](N)CCCCN)nn3)CC2)n1	CSN deneddyl inh 99.9
